Peptide text beside a SMILES is read from it. Some results are limits rather than exact numbers.

One may read the Emax as the maximal effect, on the per cent scale that the assay sets. The term EC50 denotes the midpoint of the concentration-response curve. High values mean a less potent agent, low ones a more potent agent. As a reminder, the IC50 is the concentration that inhibits the measured activity by half.

In assay [1] the target is T1, Nociceptin receptor (Homo sapiens, UniProt P41146). Kind of assay: Efficacy for human ORL1 receptor expressing HEK293 cell membrane. Type of assay: functional, cell-based. The method, boiled down:
(§1)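 Membranes from HEK-293 cells expressing human ORL1 (10 μg) were incubated for 30 min at 24 °C with peptides (0.01 nM to 10 μM) in 20 mM HEPES pH 7.4 with 100 mM NaCl, 10 mM MgCl₂, 1 mM EDTA, 5 μM GDP and 400 pM [³⁵S]GTPγS. Binding was read with WGA-coated SPA beads.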

Assay [2] has as its target T1, Nociceptin receptor. Put plainly: Efficacy for human ORL1 receptor expressing HEK293 cells. The assay is classed as functional, cell-based. Summed up:
as §1

Assay [3] addresses T1, Nociceptin receptor. Put plainly: Displacement of [3H]NC from human ORL1 receptor expressing HEK293 cell membrane. Type of assay: cell membranes.

T1 sequence (P41146 whole entry): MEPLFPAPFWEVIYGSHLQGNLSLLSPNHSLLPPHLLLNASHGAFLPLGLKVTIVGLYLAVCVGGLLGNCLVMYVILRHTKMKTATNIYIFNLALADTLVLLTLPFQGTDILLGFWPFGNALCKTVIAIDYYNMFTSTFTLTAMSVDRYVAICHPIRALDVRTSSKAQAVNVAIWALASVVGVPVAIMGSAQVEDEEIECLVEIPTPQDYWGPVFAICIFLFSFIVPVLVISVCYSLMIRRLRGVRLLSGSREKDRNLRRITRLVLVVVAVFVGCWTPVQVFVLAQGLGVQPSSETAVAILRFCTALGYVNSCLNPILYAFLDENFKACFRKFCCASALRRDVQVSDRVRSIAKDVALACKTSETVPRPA

Compound `C[C@H](NC(=O)[C@H](CO)NC(=O)[C@H](CCCCN)NC(=O)[C@H](CCCN=C(N)N)NC(=O)[C@H](C)NC(=O)[C@H](CS)NC(=O)[C@@H](NC(=O)[C@H](Cc1ccccc1)NC(=O)CNC(=O)CNC(=O)[C@H](Cc1ccccc1)NC(=O)[C@@H](N)CS)[C@@H](C)O)C(=O)N[C@@H](CCCN=C(N)N)C(=O)N[C@@H](CCCCN)C(N)=O` (H-CFGGFTCARKSARK-NH2) gave a maximal response (Emax) in assay [1] of 12%.

In assay [2], `C[C@H](NC(=O)CNC(=O)[C@@H](NC(=O)[C@H](Cc1ccccc1)NC(=O)CNC(=O)CNC(=O)[C@@H](N)Cc1ccccc1)[C@@H](C)O)C(=O)N[C@@H](CCCNC(=N)N)C(=O)N[C@@H](CCCCN)C(=O)N[C@@H](CS)C(=O)N[C@@H](C)C(=O)N[C@@H](CCCNC(=N)N)C(=O)N[C@@H](CCCCN)C(=O)N[C@@H](CS)C(N)=O` (H-FGGFTGARKCARKC-NH2) yielded an EC50 of 3.9 nM. The same compound showed an IC50 in assay [3] of 0.471 nM.

For `C[C@@H](O)[C@H](NC(=O)[C@H](Cc1ccccc1)NC(=O)CNC(=O)CNC(=O)[C@@H](N)Cc1ccccc1)C(=O)NCC(=O)N[C@@H](CS)C(=O)N[C@@H](CCCN=C(N)N)C(=O)N[C@@H](CCCCN)C(=O)N[C@@H](CO)C(=O)N[C@@H](CS)C(=O)N[C@@H](CCCN=C(N)N)C(=O)N[C@@H](CCCCN)C(N)=O` (H-FGGFTGCRKSCRK-NH2), the maximal effect (Emax) in assay [1] was 99%. Besides, the EC50 in assay [2] was 26.3 nM. For the same compound, the IC50 in assay [3] worked out at 8.7 nM.

Take `C[C@H](NC(=O)[C@H](CO)NC(=O)[C@H](CCCCN)NC(=O)[C@H](CCCNC(=N)N)NC(=O)[C@@H]1CSSC[C@H](N)C(=O)N[C@@H](Cc2ccccc2)C(=O)NCC(=O)NCC(=O)N[C@@H](Cc2ccccc2)C(=O)N[C@@H]([C@@H](C)O)C(=O)NCC(=O)N1)C(=O)N[C@@H](CCCNC(=N)N)C(=O)N[C@@H](CCCCN)C(N)=O` (HELM PEPTIDE1{C.F.G.G.F.T.G.C.R.K.S.A.R.K.[am]}$PEPTIDE1,PEPTIDE1,1:R3-8:R3$$$V2.0): the EC50 in assay [2] is > 10000 nM. This compound also came in with an IC50 in assay [3] of 874 nM.

The compound `CC(C)C[C@H](NC(=O)[C@H](CCCCN)NC(=O)[C@H](CCCN=C(N)N)NC(=O)[C@H](C)NC(=O)[C@H](CO)NC(=O)[C@H](CCCCN)NC(=O)[C@H](CCCN=C(N)N)NC(=O)[C@H](C)NC(=O)CNC(=O)[C@@H](NC(=O)[C@H](Cc1ccccc1)NC(=O)CNC(=O)CNC(=O)[C@@H](N)Cc1ccccc1)[C@@H](C)O)C(N)=O` (H-FGGFTGARKSARKL-NH2) came in with a maximum response (Emax) in assay [1] of 105%. The same compound gave an EC50 in assay [2] of 1.97 nM. In assay [3], this compound returned an IC50 of 0.52 nM.

In assay [1], `C[C@H](NC(=O)CNC(=O)[C@@H](NC(=O)[C@H](Cc1ccccc1)NC(=O)CNC(=O)CNC(=O)[C@H](Cc1ccccc1)NC(=O)[C@@H](N)CS)[C@@H](C)O)C(=O)N[C@@H](CCCN=C(N)N)C(=O)N[C@@H](CCCCN)C(=O)N[C@@H](CS)C(=O)N[C@@H](C)C(=O)N[C@@H](CCCN=C(N)N)C(=O)N[C@@H](CCCCN)C(N)=O` (H-CFGGFTGARKCARK-NH2) displayed an Emax of 59%.

As for `C[C@H](NC(=O)[C@@H]1CSSC[C@H](NC(=O)[C@@H](NC(=O)[C@H](Cc2ccccc2)NC(=O)CNC(=O)CNC(=O)[C@@H](N)Cc2ccccc2)[C@@H](C)O)C(=O)N[C@@H](C)C(=O)N[C@@H](CCCNC(=N)N)C(=O)N[C@@H](CCCCN)C(=O)N1)C(=O)N[C@@H](CCCNC(=N)N)C(=O)N[C@@H](CCCCN)C(N)=O` (HELM PEPTIDE1{F.G.G.F.T.C.A.R.K.C.A.R.K.[am]}$PEPTIDE1,PEPTIDE1,6:R3-10:R3$$$V2.0), in assay [1], the Emax was determined as 99%. This compound yielded an EC50 in assay [2] of 31.3 nM. In assay [3], this compound registered an IC50 of 0.833 nM.

The compound `C[C@H](NC(=O)CNC(=O)[C@@H](NC(=O)[C@H](Cc1ccccc1)NC(=O)CNC(=O)CNC(=O)[C@@H](N)Cc1ccccc1)[C@@H](C)O)C(=O)N[C@@H](CCCNC(=N)N)C(=O)N[C@@H](CCCCN)C(=O)N[C@H]1CSSC[C@@H](C(N)=O)NC(=O)[C@H](CCCCN)NC(=O)[C@H](CCCNC(=N)N)NC(=O)[C@H](C)NC1=O` (HELM PEPTIDE1{F.G.G.F.T.G.A.R.K.C.A.R.K.C.[am]}$PEPTIDE1,PEPTIDE1,10:R3-14:R3$$$V2.0) registered an EC50 in assay [2] of 4.37 nM. Also, the IC50 in assay [3] was determined as 0.122 nM.

For `C[C@@H]1NC(=O)[C@H](CO)NC(=O)[C@H](CCCCN)NC(=O)[C@H](CCCNC(=N)N)NC(=O)[C@@H](NC(=O)CNC(=O)[C@@H](NC(=O)[C@H](Cc2ccccc2)NC(=O)CNC(=O)CNC(=O)[C@@H](N)Cc2ccccc2)[C@@H](C)O)CSSC[C@@H](C(N)=O)NC(=O)[C@H](CCCCN)NC(=O)[C@H](CCCNC(=N)N)NC1=O` (HELM PEPTIDE1{F.G.G.F.T.G.C.R.K.S.A.R.K.C.[am]}$PEPTIDE1,PEPTIDE1,7:R3-14:R3$$$V2.0), the response in assay [2] was half-maximal at 25 nM (EC50). Moreover, the IC50 in assay [3] is 4.97 nM.

`C[C@H](NC(=O)[C@H](CO)NC(=O)[C@H](CCCCN)NC(=O)[C@H](CCCN=C(N)N)NC(=O)[C@H](CS)NC(=O)CNC(=O)[C@@H](NC(=O)[C@H](Cc1ccccc1)NC(=O)CNC(=O)CNC(=O)[C@@H](N)Cc1ccccc1)[C@@H](C)O)C(=O)N[C@@H](CCCN=C(N)N)C(=O)N[C@@H](CCCCN)C(=O)N[C@@H](CS)C(N)=O` (H-FGGFTGCRKSARKC-NH2) returned an Emax in assay [1] of 101%.

Turning to `C[C@H](NC(=O)[C@H](CO)NC(=O)[C@H](CCCCN)NC(=O)[C@H](CCCNC(=N)N)NC(=O)[C@H](CS)NC(=O)CNC(=O)[C@@H](NC(=O)[C@H](Cc1ccccc1)NC(=O)CNC(=O)CNC(=O)[C@@H](N)Cc1ccccc1)[C@@H](C)O)C(=O)N[C@@H](CCCNC(=N)N)C(=O)N[C@@H](CCCCN)C(=O)N[C@@H](CS)C(N)=O` (H-FGGFTGCRKSARKC-NH2), the EC50 in assay [2] is 22.3 nM. The IC50 in assay [3] stood at 37.2 nM.

As to `C[C@H](NC(=O)[C@H](CO)NC(=O)[C@H](CCCCN)NC(=O)[C@H](CCCNC(=N)N)NC(=O)[C@H](CS)NC(=O)CNC(=O)[C@@H](NC(=O)[C@H](Cc1ccccc1)NC(=O)CNC(=O)CNC(=O)[C@H](Cc1ccccc1)NC(=O)[C@@H](N)CS)[C@@H](C)O)C(=O)N[C@@H](CCCNC(=N)N)C(=O)N[C@@H](CCCCN)C(N)=O` (H-CFGGFTGCRKSARK-NH2), the EC50 in assay [2] (hek293) was > 10000 nM. Moreover, in assay [3] (hek293), the 50% inhibitory concentration (IC50) is 2710 nM.

`C[C@@H]1NC(=O)[C@H](CO)NC(=O)[C@H](CCCCN)NC(=O)[C@H](CCCN=C(N)N)NC(=O)[C@@H](NC(=O)CNC(=O)[C@@H](NC(=O)[C@H](Cc2ccccc2)NC(=O)CNC(=O)CNC(=O)[C@@H](N)Cc2ccccc2)[C@@H](C)O)CSSC[C@@H](C(N)=O)NC(=O)[C@H](CCCCN)NC(=O)[C@H](CCCN=C(N)N)NC1=O` (HELM PEPTIDE1{F.G.G.F.T.G.C.R.K.S.A.R.K.C.[am]}$PEPTIDE1,PEPTIDE1,7:R3-14:R3$$$V2.0) displayed a maximal effect (Emax) in assay [1] of 95%.

Take `C[C@H](NC(=O)CNC(=O)[C@@H](NC(=O)[C@H](Cc1ccccc1)NC(=O)CNC(=O)CNC(=O)[C@@H](N)Cc1ccccc1)[C@@H](C)O)C(=O)N[C@@H](CCCN=C(N)N)C(=O)N[C@@H](CCCCN)C(=O)N[C@@H](CS)C(=O)N[C@@H](C)C(=O)N[C@@H](CCCN=C(N)N)C(=O)N[C@@H](CCCCN)C(=O)N[C@@H](CS)C(N)=O` (H-FGGFTGARKCARKC-NH2): the Emax in assay [1] was 105%.

In turn, `C[C@@H]1NC(=O)CNC(=O)[C@H]([C@@H](C)O)NC(=O)[C@H](Cc2ccccc2)NC(=O)CNC(=O)CNC(=O)[C@H](Cc2ccccc2)NC(=O)[C@@H](N)CSSC[C@@H](C(=O)N[C@@H](C)C(=O)N[C@@H](CCCN=C(N)N)C(=O)N[C@@H](CCCCN)C(N)=O)NC(=O)[C@H](CCCCN)NC(=O)[C@H](CCCN=C(N)N)NC1=O` (HELM PEPTIDE1{C.F.G.G.F.T.G.A.R.K.C.A.R.K.[am]}$PEPTIDE1,PEPTIDE1,1:R3-11:R3$$$V2.0) registered an Emax in assay [1] of 81%.

`C[C@H](NC(=O)CNC(=O)[C@@H](NC(=O)[C@H](Cc1ccccc1)NC(=O)CNC(=O)CNC(=O)[C@@H](N)Cc1ccccc1)[C@@H](C)O)C(=O)N[C@@H](CCCN=C(N)N)C(=O)N[C@@H](CCCCN)C(=O)N[C@H]1CSSC[C@@H](C(N)=O)NC(=O)[C@H](CCCCN)NC(=O)[C@H](CCCN=C(N)N)NC(=O)[C@H](C)NC1=O` (HELM PEPTIDE1{F.G.G.F.T.G.A.R.K.C.A.R.K.C.[am]}$PEPTIDE1,PEPTIDE1,10:R3-14:R3$$$V2.0) had an Emax in assay [1] of 99%.

In turn, `C[C@H](NC(=O)CNC(=O)[C@@H](NC(=O)[C@H](Cc1ccccc1)NC(=O)CNC(=O)CNC(=O)[C@H](Cc1ccccc1)NC(=O)[C@@H](N)CS)[C@@H](C)O)C(=O)N[C@@H](CCCNC(=N)N)C(=O)N[C@@H](CCCCN)C(=O)N[C@@H](CO)C(=O)N[C@@H](CS)C(=O)N[C@@H](CCCNC(=N)N)C(=O)N[C@@H](CCCCN)C(N)=O` (H-CFGGFTGARKSCRK-NH2) displayed an EC50 in assay [2] (hek293) of 286 nM. Besides, in assay [3] (hek293), the IC50 came to 1290 nM.

Consider `C[C@H](NC(=O)[C@H](CS)NC(=O)[C@H](CCCCN)NC(=O)[C@H](CCCN=C(N)N)NC(=O)[C@H](C)NC(=O)[C@H](CS)NC(=O)[C@@H](NC(=O)[C@H](Cc1ccccc1)NC(=O)CNC(=O)CNC(=O)[C@@H](N)Cc1ccccc1)[C@@H](C)O)C(=O)N[C@@H](CCCN=C(N)N)C(=O)N[C@@H](CCCCN)C(N)=O` (H-FGGFTCARKCARK-NH2), for which the Emax in assay [1] turned out to be 94%. The same compound returned an EC50 in assay [2] of 29.7 nM. Also, the IC50 in assay [3] came to 3.03 nM.

Consider `C[C@@H]1NC(=O)CNC(=O)[C@H]([C@@H](C)O)NC(=O)[C@H](Cc2ccccc2)NC(=O)CNC(=O)CNC(=O)[C@H](Cc2ccccc2)NC(=O)[C@@H](N)CSSC[C@@H](C(=O)N[C@@H](CCCNC(=N)N)C(=O)N[C@@H](CCCCN)C(N)=O)NC(=O)[C@H](CO)NC(=O)[C@H](CCCCN)NC(=O)[C@H](CCCNC(=N)N)NC1=O` (HELM PEPTIDE1{C.F.G.G.F.T.G.A.R.K.S.C.R.K.[am]}$PEPTIDE1,PEPTIDE1,1:R3-12:R3$$$V2.0), for which the EC50 in assay [2] is 439 nM. Moreover, in assay [3], the IC50 turned out to be 387 nM.

In turn, `C[C@H](NC(=O)[C@H](CO)NC(=O)[C@H](CCCCN)NC(=O)[C@H](CCCN=C(N)N)NC(=O)[C@H](C)NC(=O)[C@@H]1CSSC[C@H](N)C(=O)N[C@@H](Cc2ccccc2)C(=O)NCC(=O)NCC(=O)N[C@@H](Cc2ccccc2)C(=O)N[C@@H]([C@@H](C)O)C(=O)N1)C(=O)N[C@@H](CCCN=C(N)N)C(=O)N[C@@H](CCCCN)C(N)=O` (HELM PEPTIDE1{C.F.G.G.F.T.C.A.R.K.S.A.R.K.[am]}$PEPTIDE1,PEPTIDE1,1:R3-7:R3$$$V2.0) gave an Emax in assay [1] of 18%.
